# Test results reported in ChEMBL document CHEMBL1125376, “Class III antiarrhythmic activity of novel substituted 4-[(methylsulfonyl)amino]benzamides and sulfonamides” (J Med Chem, 1992).
# “And” between values parts separate entries of the source, which are not always exact repeats. Equal values may be shown once.
# Experiments:
# Canis familiaris [1] = species on record: Canis familiaris; assay: Effect on the transmembrane potential of dog Purkinje fibers paced at a basic cycle length of stimulation of 1000 ms, repolarization time to -60 mV at 0.3 uM concentration; assay type: functional; details: Canis lupus familiaris, Purkinje fiber
# Procedure, shortened: (§1)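 Purkinje fiber bundles were taken from pentobarbital-anesthetized mongrel dogs. They were superfused at 37.5-38.0 °C with Tyrode's (mM: NaCl 138, KCl 4, CaCl2 2, NaHCO3 24, MgCl2 0.5, Na2HPO4 1.8, dextrose 5) gassed with 95% O2-5% CO2, pH 7.3-7.4. Stimulation used 2.0 ms pulses at twice threshold. Fibers were equilibrated ≥1 h before drug. Action potentials were recorded at 4-6 sites and averaged per fiber.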
# Canis familiaris [2] = species on record: Canis familiaris; assay: Effect on the transmembrane potential of dog Purkinje fibers paced at a basic cycle length of stimulation of 300 ms, repolarization time to -60 mV at 0.3 uM concentration; assay type: functional; details: Canis lupus familiaris, Purkinje fiber; procedure, shortened: as §1
# Canis familiaris [3] = species on record: Canis familiaris; assay: Effect on the transmembrane potential of dog Purkinje fibers paced at a basic cycle length of stimulation of 300 ms, repolarization time to -60 mV, at a concentration of 3 uM; assay type: functional; details: Canis lupus familiaris, Purkinje fiber; procedure, shortened: as §1
# Canis familiaris [4] = species on record: Canis familiaris; assay: Effect on the transmembrane potential of dog Purkinje fibers paced at a basic cycle length of stimulation of 1000 ms, repolarization time to -60 mV, at a concentration of 3 uM; assay type: functional; details: Canis lupus familiaris, Purkinje fiber; procedure, shortened: as §1
# Canis familiaris [5] = assay: Effect on atrial effective refractory period, after intravenous administration in open-chest anesthetized dogs at dose of 1.0 mg/kg
# [6] = Maximum rate of depolarization of the upstroke of the action potential at 3 uM concentration; set-up: unit not given beside the values
# Procedure, shortened: (§2)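 Purkinje fiber bundles from pentobarbital-anesthetized mongrel dogs, superfused at 37.5-38.0 °C with Tyrode's solution (95% O2-5% CO2, pH 7.3-7.4). Stimulation with 2.0 ms square pulses at 2× threshold. Fibers equilibrated at least 1 h before drug. Action potentials recorded at four to six sites, control vs drug, and averaged per fiber.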
# Canis familiaris [7] = assay: Ventricular effective refractory period, after intravenous administration in open-chest anesthetized dogs at dose of 0.5 mg/kg; assay type: functional, Canis lupus familiaris, Heart; details: dose 10.0 mg/kg, in the assay text read “10.0 mg/kg” for “0.5 mg/kg”
# Procedure, shortened: (§3)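 Mongrel dogs, pentobarbital-anesthetized (30 mg/kg iv plus 5 mg/kg per h), open chest. Compound given iv. Atrial and ventricular effective refractory periods and conduction times measured during pacing at 300 ms, along with heart rate and mean arterial pressure. Two doses per compound, chosen from dose-response runs. Values are % change from predrug, mean ± SE.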
# Canis familiaris [8] = assay: Heart rate, after intravenous administration in open-chest anesthetized dogs at dose of 0.05 mg/kg; assay type: functional, Canis lupus familiaris; details: dose 5.0 mg/kg, in the assay text read “5.0 mg/kg” for “0.05 mg/kg”; procedure, shortened: as §3
# Canis familiaris [9] = assay: Atrial conduction time, after intravenous administration in open-chest anesthetized dogs at dose of 10.0 mg/kg
# Canis familiaris [10] = assay: Mean arterial pressure, after intravenous administration in open-chest anesthetized dogs at dose of 0.5 mg/kg; assay type: functional, Canis lupus familiaris, Artery; details: dose 10.0 mg/kg, in the assay text read “10.0 mg/kg” for “0.5 mg/kg”; procedure, shortened: as §3
# Canis familiaris [11] = assay: Ventricular effective refractory period, after intravenous administration in open-chest anesthetized dogs at dose of 0.05 mg/kg; assay type: functional, Canis lupus familiaris, Heart; details: dose 5.0 mg/kg, in the assay text read “5.0 mg/kg” for “0.05 mg/kg”; procedure, shortened: as §3
# Canis familiaris [12] = assay: Atrial effective refractory period, after intravenous administration in open-chest anesthetized dogs at dose of 10.0 mg/kg
# Canis familiaris [13] = species on record: Canis familiaris; assay: Effect on the transmembrane potential of dog Purkinje fibers paced at a basic cycle length of stimulation of 1000 ms, repolarization time to -60 mV, at a concentration of 0.3 uM; assay type: functional; details: Canis lupus familiaris, Purkinje fiber; procedure, shortened: as §1
# Canis familiaris [14] = species on record: Canis familiaris; assay: Effect on the transmembrane potential of dog Purkinje fibers paced at a basic cycle length of stimulation of 300 ms, repolarization time to -60 mV; assay type: functional; details: Canis lupus familiaris; Purkinje fiber; procedure, shortened: as §1
# Canis familiaris [15] = assay: Mean arterial pressure, after intravenous administration in open-chest anesthetized dogs at dose of 0.05 mg/kg; assay type: functional, Canis lupus familiaris, Artery; details: dose 5.0 mg/kg, in the assay text read “5.0 mg/kg” for “0.05 mg/kg”; procedure, shortened: as §3
# Canis familiaris [16] = species on record: Canis familiaris; assay: Effect on the transmembrane potential of dog Purkinje fibers paced at a basic cycle length of stimulation of 1000 ms, repolarization time to -60 mV; assay type: functional; details: Canis lupus familiaris; Purkinje fiber; procedure, shortened: as §1
# Canis familiaris [17] = assay: Heart rate, after intravenous administration in open-chest anesthetized dogs at dose of 0.5 mg/kg; assay type: functional, Canis lupus familiaris; details: dose 10.0 mg/kg, in the assay text read “10.0 mg/kg” for “0.5 mg/kg”; procedure, shortened: as §3
# Canis familiaris [18] = assay: Ventricular conduction time, after intravenous administration in open-chest anesthetized dogs at dose of 0.5 mg/kg; assay type: functional, Canis lupus familiaris, Heart; details: dose 10.0 mg/kg, in the assay text read “10.0 mg/kg” for “0.5 mg/kg”; procedure, shortened: as §3
# Canis familiaris [19] = assay: Effect on mean arterial pressure, after intravenous administration in open-chest anesthetized dogs at dose of 0.05 mg/kg; assay type: functional, Canis lupus familiaris, Artery
# Canis familiaris [20] = assay: Effect on ventricular effective refractory period, after intravenous administration in open-chest anesthetized dogs at dose of 0.05 mg/kg; assay type: functional, Canis lupus familiaris, Cardiac ventricle
# Canis familiaris [21] = assay: Effect on ventricular conduction time, after intravenous administration in open-chest anesthetized dogs at dose of 0.05 mg/kg; assay type: functional, Canis lupus familiaris, Cardiac ventricle
# Canis familiaris [22] = assay: Effect on trial effective refractory period, after intravenous administration in open-chest anesthetized dogs at dose of 0.5 mg/kg; assay type: functional, Canis lupus familiaris
# Canis familiaris [23] = assay: Effect on ventricular conduction time, after intravenous administration in open-chest anesthetized dogs at dose of 0.5 mg/kg; assay type: functional, Canis lupus familiaris, Cardiac ventricle
# Canis familiaris [24] = assay: Effect on heart rate, after intravenous administration in open-chest anesthetized dogs at dose of 0.05 mg/kg; assay type: functional, Canis lupus familiaris
# Canis familiaris [25] = assay: Effect on atrial conduction time, after intravenous administration in open-chest anesthetized dogs at dose of 0.5 mg/kg; assay type: functional, Canis lupus familiaris, Cardiac atrium
# Canis familiaris [26] = assay: Effect on mean arterial pressure, after intravenous administration in open-chest anesthetized dogs at dose of 0.5 mg/kg; assay type: functional, Canis lupus familiaris, Artery
# Canis familiaris [27] = assay: Effect on heart rate, after intravenous administration in open-chest anesthetized dogs at dose of 0.5 mg/kg; assay type: functional, Canis lupus familiaris
# Canis familiaris [28] = assay: Effect on ventricular effective refractory period, after intravenous administration in open-chest anesthetized dogs at dose of 0.5 mg/kg; assay type: functional, Canis lupus familiaris, Cardiac ventricle
# Canis familiaris [29] = assay: Atrial effective refractory period, after intravenous administration in open-chest anesthetized dogs at dose of 0.05 mg/kg; assay type: functional, Canis lupus familiaris, Cardiac atrium
# Canis familiaris [30] = species on record: Canis familiaris; assay: Effect on the transmembrane potential of dog Purkinje fibers paced at a basic cycle length of stimulation of 300 ms, repolarization time to -60 mV, at a concentration of 0.3 uM; assay type: functional; details: Canis lupus familiaris, Purkinje fiber; procedure, shortened: as §1
# Canis familiaris [31] = assay: Atrial conduction time, after intravenous administration in open-chest anesthetized dogs at dose of 0.05 mg/kg; assay type: functional, Canis lupus familiaris, Cardiac atrium
# Canis familiaris [32] = assay: Effect on ventricular effective refractory period, after intravenous administration in open-chest anesthetized dogs at dose of 0.1 mg/kg; assay type: functional, Canis lupus familiaris, Cardiac ventricle
# Canis familiaris [33] = assay: Effect on ventricular conduction time, after intravenous administration in open-chest anesthetized dogs at dose of 1.0 mg/kg; assay type: functional, Canis lupus familiaris, Cardiac ventricle
# Canis familiaris [34] = assay: Effect on ventricular effective refractory period, after intravenous administration in open-chest anesthetized dogs at dose of 1.0 mg/kg; assay type: functional, Canis lupus familiaris, Cardiac ventricle; procedure, shortened: as §3
# Canis familiaris [35] = assay: Effect on heart rate, after intravenous administration in open-chest anesthetized dogs at dose of 1.0 mg/kg; assay type: functional, Canis lupus familiaris
# Canis familiaris [36] = assay: Effect on atrial effective refractory period, after intravenous administration in open-chest anesthetized dogs at dose of 0.1 mg/kg; assay type: functional, Canis lupus familiaris, Cardiac atrium
# Canis familiaris [37] = assay: Effect on atrial effective refractory period, after intravenous administration in open-chest anesthetized dogs at dose of 1.0 mg/kg; assay type: functional, Canis lupus familiaris, Cardiac atrium
# Canis familiaris [38] = assay: Effect on mean arterial pressure, after intravenous administration in open-chest anesthetized dogs at dose of 0.1 mg/kg; assay type: functional, Canis lupus familiaris, Artery
# Canis familiaris [39] = assay: Effect on heart rate, after intravenous administration in open-chest anesthetized dogs at dose of 0.1 mg/kg; assay type: functional, Canis lupus familiaris
# Canis familiaris [40] = assay: Effect on ventricular conduction time, after intravenous administration in open-chest anesthetized dogs at dose of 0.1 mg/kg; assay type: functional, Canis lupus familiaris, Cardiac ventricle
# Canis familiaris [41] = assay: Effect on mean arterial pressure, after intravenous administration in open-chest anesthetized dogs at dose of 1.0 mg/kg; assay type: functional, Canis lupus familiaris, Artery
# Canis familiaris [42] = assay: Effect on atrial conduction time, after intravenous administration in open-chest anesthetized dogs at dose of 1.0 mg/kg; assay type: functional, Canis lupus familiaris, Cardiac atrium
# Canis familiaris [43] = assay: Effect on atrial conduction time, after intravenous administration in open-chest anesthetized dogs at dose of 0.1 mg/kg; assay type: functional, Canis lupus familiaris, Cardiac atrium
# Canis familiaris [44] = assay: Prodrug ventricular fibrillation threshold(VFT) in open-chest anesthetized dogs(Control = 8+/-1) at a dose of 2.5 mg/kg iv; assay type: functional, Canis lupus familiaris, Cardiac ventricle
# [45] = (§4) Maximum rate of depolarization of the upstroke of the action potential at 3 uM; procedure, shortened: as §2
# Canis familiaris [46] = species on record: Canis familiaris; assay: Effect on transmembrane potential of dog Purkinje fibers paced at a basic cycle length of stimulation of 300 ms, repolarization time to -60 mV at 3 uM; assay type: functional; details: Canis lupus familiaris, Purkinje fiber; procedure, shortened: as §1
# [47] = as §4; procedure, shortened: as §2; remark: listed apart in the source
# Canis familiaris [48] = species on record: Canis familiaris; assay: Effect on the transmembrane potential of dog Purkinje fibers paced at a basic cycle length of stimulation of 1000 ms, repolarization time to -60 mV at 3 uM; assay type: functional; details: Canis lupus familiaris, Purkinje fiber; procedure, shortened: as §1
compound,measurement,setting,value
Cl.Cn1c(N2CCN(C(=O)c3ccc(NS(C)(=O)=O)cc3)CC2)nc2ccccc21,APD60,Canis familiaris [1],17
same,APD60,Canis familiaris [2],6
same,APD60,Canis familiaris [3],33
same,APD60,Canis familiaris [4],75
same,Change,Canis familiaris [5],33%
same,Vmax,[6],-3
CN(CCN1CCn2c1nc1ccccc12)S(=O)(=O)c1ccc(NS(C)(=O)=O)cc1.Cl,Change,Canis familiaris [7],19%
same,Change,Canis familiaris [8],-15%
same,Change,Canis familiaris [9],3%
same,Change,Canis familiaris [10],-8%
same,Change,Canis familiaris [11],18%
same,Change,Canis familiaris [12],66%
same,APD60,Canis familiaris [13],30
same,APD60,Canis familiaris [14],16
same,Change,Canis familiaris [15],-9%
same,APD60,Canis familiaris [16],30
same,Change,Canis familiaris [17],-24%
same,Change,Canis familiaris [18],-5%
CN(CCOc1ccc(NS(C)(=O)=O)cc1)CCc1ccc(NS(C)(=O)=O)cc1 [DOFETILIDE],Change,Canis familiaris [19],1%
same,Change,Canis familiaris [20],23%
same,Change,Canis familiaris [21],-4%
same,Change,Canis familiaris [22],65%
same,Change,Canis familiaris [23],-4%
same,Change,Canis familiaris [24],-14%
same,Change,Canis familiaris [25],-9%
same,Change,Canis familiaris [26],-2%
same,Change,Canis familiaris [27],-24%
same,APD60,Canis familiaris [14],30
same,Change,Canis familiaris [28],27%
same,APD60,Canis familiaris [16],67
same,Change,Canis familiaris [29],46%
same,APD60,Canis familiaris [30],42
same,Change,Canis familiaris [31],-4%
Cc1cccc(CCN2CCC(C(=O)c3ccc(NS(C)(=O)=O)cc3)CC2)n1,Change,Canis familiaris [32],20%
same,Change,Canis familiaris [33],-2%
same,Change,Canis familiaris [34],26%
same,Change,Canis familiaris [35],-25%
same,Change,Canis familiaris [36],34%
same,Change,Canis familiaris [37],55%
same,Change,Canis familiaris [38],-6%
same,APD60,Canis familiaris [13],74
same,Change,Canis familiaris [39],-18%
same,Change,Canis familiaris [40],-3%
same,Change,Canis familiaris [41],-19%
same,APD60,Canis familiaris [14],21
same,APD60,Canis familiaris [16],53
same,APD60,Canis familiaris [30],27
same,Change,Canis familiaris [42],1%
same,Change,Canis familiaris [43],1%
CN(CCN(C)S(=O)(=O)c1ccc(NS(C)(=O)=O)cc1)c1nc2ccccc2n1C.Cl,APD60,Canis familiaris [1],46
same,APD60,Canis familiaris [2],24
same,VFT,Canis familiaris [44],8 and 24
same,Vmax,[45],11
same,APD60,Canis familiaris [46],40
same,Vmax,[47],13
same,APD60,Canis familiaris [48],57
